Measured values published in ChEMBL document CHEMBL1938329, “The discovery of potent, selective, and orally active pyrazoloquinolines as PDE10A inhibitors for the treatment of Schizophrenia” (Bioorg Med Chem Lett, 2012).
Activity calls are given as the source filed them. The rule behind the calls is not given here.

Tests used:
[1] = Drug uptake in rat brain at 10 mg/kg, po after 6 hrs; type: ADME, organism-based; design: dose 10 mg/kg, route oral; settings: read-out: Drug uptake
Summary of the method: (§1)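 Rat cassette-accelerated rapid screen, 10 mg/kg oral. Plasma exposure measured over 0–6 h. Brain drug concentration taken at 6 h. Brain/plasma ratio is brain over plasma drug concentration at 6 h.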

[2] = molecular target: cAMP and cAMP-inhibited cGMP 3',5'-cyclic phosphodiesterase 10A (Homo sapiens, UniProt Q9Y233); assay: Inhibition of recombinant human PDE10A using [3H]cAMP as substrate by scintillation proximity assay
Chain of cAMP and cAMP-inhibited cGMP 3',5'-cyclic phosphodiesterase 10A (Q9Y233 whole entry): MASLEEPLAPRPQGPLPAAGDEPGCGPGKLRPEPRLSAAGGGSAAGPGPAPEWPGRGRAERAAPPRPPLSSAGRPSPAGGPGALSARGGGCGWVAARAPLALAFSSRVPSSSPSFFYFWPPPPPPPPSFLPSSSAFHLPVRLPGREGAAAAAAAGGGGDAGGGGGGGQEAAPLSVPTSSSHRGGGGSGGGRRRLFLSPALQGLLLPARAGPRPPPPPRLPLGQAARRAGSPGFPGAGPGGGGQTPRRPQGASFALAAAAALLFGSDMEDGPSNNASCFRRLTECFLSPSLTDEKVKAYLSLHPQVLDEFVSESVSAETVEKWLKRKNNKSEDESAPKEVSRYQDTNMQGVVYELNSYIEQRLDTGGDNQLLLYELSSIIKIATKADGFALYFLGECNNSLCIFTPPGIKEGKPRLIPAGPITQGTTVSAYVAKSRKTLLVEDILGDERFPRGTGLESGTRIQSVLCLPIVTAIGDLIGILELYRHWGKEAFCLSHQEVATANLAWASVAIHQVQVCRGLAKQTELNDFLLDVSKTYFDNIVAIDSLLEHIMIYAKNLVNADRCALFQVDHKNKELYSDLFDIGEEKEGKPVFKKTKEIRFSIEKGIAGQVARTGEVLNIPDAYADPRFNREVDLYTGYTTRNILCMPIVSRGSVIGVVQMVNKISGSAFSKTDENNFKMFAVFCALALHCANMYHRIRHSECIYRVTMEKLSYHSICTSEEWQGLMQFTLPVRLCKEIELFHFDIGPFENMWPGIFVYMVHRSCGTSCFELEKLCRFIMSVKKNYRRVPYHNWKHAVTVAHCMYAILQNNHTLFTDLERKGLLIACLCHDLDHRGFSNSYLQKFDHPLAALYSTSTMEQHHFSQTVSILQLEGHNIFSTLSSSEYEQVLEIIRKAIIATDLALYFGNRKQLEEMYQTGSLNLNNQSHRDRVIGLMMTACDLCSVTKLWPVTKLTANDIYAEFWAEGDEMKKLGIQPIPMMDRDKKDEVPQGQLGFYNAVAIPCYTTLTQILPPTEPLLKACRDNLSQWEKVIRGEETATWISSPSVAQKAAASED
Summary of the method: (§2)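 Scintillation proximity assay with [³H]cAMP as substrate, measuring hydrolysis of cAMP to AMP by recombinant human PDEs 1–11. Ki values are means of at least two experiments.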

Phosphodiesterase 6 = assay: Inhibition of recombinant human PDE6 using [3H]cAMP as substrate by scintillation proximity assay; type: protein assay; summary of the method: as §2
[3] = AUC (0 to 6 hrs) in rat at 10 mg/kg, po; type: ADME, organism-based; design: time < 6 hr, dose 10 mg/kg, route oral; settings: plasma; summary of the method: as §1
[4] = molecular target: Phosphodiesterase 6 (Homo sapiens) (UniProt Q13956+P18545+P35913+O43924+P16499+P51160); assay: Inhibition of recombinant human PDE6 using [3H]cAMP as substrate at 1 uM by scintillation proximity assay; type: protein assay
Rattus norvegicus [5] = assay: Antipsychotic activity in CD rat assessed as inhibition of MK-801-induced hyperactivity at 30 mg/kg, po relative to control; type: functional, organism-based; design: dose 30 mg/kg
Summary of the method: (§3)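 Male CD rats habituated to locomotor activity chambers 24 h before testing. On test day, MK-801 (0.3 mg/kg, sc) co-administered with PDE10 inhibitor (po), then rats placed in apparatus. Inhibition expressed as percent of activity in inhibitor + MK-801 group relative to vehicle + MK-801 group.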

Rattus norvegicus [6] = assay: Antipsychotic activity in CD rat assessed as inhibition of MK-801-induced hyperactivity at 10 mg/kg, po relative to control; type: functional, organism-based; design: dose 10 mg/kg; summary of the method: as §3

Compound	Ki [2] [µM]	Ki (Phosphodiesterase 6) [µM]	further results
COc1cc(C)c2nc3[nH]nc(C)c3c(N3CCC(NC(N)=O)CC3)c2c1	0.027	–	concentration at 6 h [1]: < 10 ng/g
Cc1n[nH]c2nc3ccc(Cl)cc3c(N3CCNCC3)c12	0.419	–	–
COc1cc(C)c2nc3[nH]nc(C)c3c(NCC3CNCCO3)c2c1 (centres undefined)	0.005	13.882	–
COc1cc(C)c2nc3[nH]nc(C)c3c(NCCc3ccncc3)c2c1	0.07	0.554	–
COc1ccc2nc3[nH]nc(C)c3c(N3CCNCC3)c2c1	0.585	–	–
COc1cc(C)c2nc3[nH]nc(C)c3c(NCc3ccncc3)c2c1	0.0006	0.211	–
Cc1cc(Cl)cc2c(N3CCNCC3)c3c(C)n[nH]c3nc12	0.035	–	AUC(0-t) at 6 h [3]: 0.14 µM·h

Second part, led by results:

Ki [2] [µM]	Ki (Phosphodiesterase 6) [µM]	Compound	further results
0.023	–	COc1cc(C)c2nc3[nH]nc(C)c3c(N3CCOCC3)c2c1	–
0.041	7.383	COc1cc(C)c2nc3[nH]nc(C)c3c(N(C)C3CCOCC3)c2c1	–
0.001	–	COc1cc(C)c2nc3[nH]nc(C)c3c(N3CCC(N)CC3)c2c1	concentration at 6 h [1]: < 10 ng/g
0.363	–	COc1cc(C)c2nc3[nH]nc(C)c3c(N3CCCCC3)c2c1	–
0.014	–	COc1cc(C)c2nc3[nH]nc(C)c3c(N3CCC(O)CC3)c2c1	concentration at 6 h [1]: < 10 ng/g
0.029	–	COc1cc(C)c2nc3[nH]nc(C)c3c(N3CCCC(CO)C3)c2c1 (racemic)	concentration at 6 h [1]: < 10 ng/g
0.052	0.697	COc1cc(C)c2nc3[nH]nc(C)c3c(NCC3CCOCC3)c2c1	–
0.0031	–	COc1cc(C)c2nc3[nH]nc(C)c3c(OC3CCOCC3)c2c1	AUC(0-t) at 6 h [3]: 10.6 µM·h; inhibition [4]: 30%; inhibition (Rattus norvegicus [5]): Active; inhibition (Rattus norvegicus [6]): inactive
